Molecules are shown by their SMILES. pKi: −log10 of the molar value. Non-standard residues stand in square brackets, D forms with d. Residues, ends and D or L forms follow the SMILES beside them. Dhb = C/C=C(\N)C(=O)O

By inhibition is commonly meant the relative decrease from the control value, in per cent. Lower therefore signals a response near the control. What is called pKi is the negative decadic logarithm of the Ki, by convention in mol/L. A higher pKi goes with a low Ki.

The target of the first test is T1, Dipeptidase 1 (Sus scrofa) (UniProt P22412).
T1 sequence (whole entry): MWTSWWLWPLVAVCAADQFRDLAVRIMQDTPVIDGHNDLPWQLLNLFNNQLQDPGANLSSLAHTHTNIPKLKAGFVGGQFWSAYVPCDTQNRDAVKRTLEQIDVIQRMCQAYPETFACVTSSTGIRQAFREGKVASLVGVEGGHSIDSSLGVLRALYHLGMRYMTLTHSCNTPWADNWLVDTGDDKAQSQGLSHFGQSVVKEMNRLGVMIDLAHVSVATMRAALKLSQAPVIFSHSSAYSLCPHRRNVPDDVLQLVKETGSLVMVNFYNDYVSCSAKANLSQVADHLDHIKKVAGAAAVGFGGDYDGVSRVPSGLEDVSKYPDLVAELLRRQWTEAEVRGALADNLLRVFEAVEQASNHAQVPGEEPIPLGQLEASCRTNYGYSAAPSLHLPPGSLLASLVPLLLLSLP
The test is described as follows: Inhibitory activity against beta-lactamase renal dipeptidase at a concentration of 100 uM. Summed up: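 Inhibitor was incubated with solubilized renal dipeptidase (50–75% ammonium sulfate fraction, 5 µg) in 50 mM MOPS pH 7.1 for 5 min at 37 °C. Glycyldehydrophenylalanine was then added to 50 µM. Rate was followed as the absorbance decrease at 275 nm over 10 min and compared with the uninhibited rate.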
`C/C=C(\NC(=O)C(C)C)C(=O)O` returned an inhibition of 31%.
The same measure, in the same setting: next, `C/C=C(\NC(=O)CCc1ccccc1)C(=O)O`: 30%; `C/C=C(\NC(=O)CCCCCCCCCCCCCCCCC)C(=O)O`: 12%; `C/C=C(\NC(=O)CC1=CCCCC1)C(=O)O`: 50%.
On the same count and under the same terms, the same measure for `C/C=C(\NC(=O)C1C(C)(C)C1(C)C)C(=O)O`: 10%; for `C/C=C(\NC(=O)c1ccc2ccccc2c1)C(=O)O`: 3%.
Molecule `C/C=C(\NC(=O)c1c(Cl)cccc1Cl)C(=O)O` returned an inhibition of 0%.
Same read-out and setting: the same measure for `C/C=C(\NC(=O)CC12CC3CC(CC(C3)C1)C2)C(=O)O`: 33%; for `C/C=C(\NC(=O)C1(C)CC1)C(=O)O`: 16%; for `C=CCCC(=O)N/C(=C\C)C(=O)O`: 57%.
The same measure, in the same setting: the same measure for `C/C=C(\NC(=O)CCl)C(=O)O`: 52%; for `C/C=C(\NC(=O)C(CC)CCCC)C(=O)O` (configuration not stated): 33%.
On to `C/C=C(\NC(=O)Cc1ccccc1)C(=O)O`, for which the inhibition was 21%.
The same measure, in the same setting: next, `C/C=C(\NC(=O)CCCCCC)C(=O)O`: 49%; `C/C=C(\NC(=O)c1ccc(Cl)cc1)C(=O)O`: 7%.
The same measure, in the same setting: the same measure for `CC(C)=C(NC(=O)C1CC1(C)C)C(=O)O` (configuration not stated): 57%; for `C/C=C(\NC(=O)/C=C/c1ccccc1)C(=O)O`: 0%.
In the case of `C=C(NC(=O)c1ccccc1)C(=O)O`, the inhibition amounted to 9%.
Molecule `C/C=C(\NC(=O)CCC1CCCCC1)C(=O)O` showed an inhibition of 54%.
The same measure, in the same setting: the same measure for `C/C=C(\NC(=O)c1ccc(OC)cc1)C(=O)O`: 0%; for `C/C=C(\NC(=O)CN)C(=O)O` (H-Gly-[Dhb]-OH): 6%.
Same read-out and setting: the same measure for `C/C=C(\NC(=O)CC)C(=O)O`: 43%; for `C/C=C(\NC(=O)c1ccc(C)cc1)C(=O)O`: 2.5%; for `C/C=C(\NC(C)=O)C(=O)O`: 12%.
On to `C/C=C(\NC(=O)CCC1CCCC1)C(=O)O`, for which the inhibition turned out to be 56%.

The next test has as its target T2, Dipeptidase 1 (Sus scrofa, UniProt P22412).
T2 sequence (P22412 whole entry): T1 sequence (whole entry)
The test is described as follows: Inhibitory activity against beta-lactamase renal dipeptidase.
Molecule `C/C=C(\NC(=O)CCCCC#N)C(=O)O` had a pKi of 4.60.
On the same count and under the same terms, the same measure for `CC(NCCCCC/C=C(\NC(=O)C1CC1(C)C)C(=O)O)P(=O)(O)O` (configuration not stated): 6.55; for `C/C=C(\NC(=O)CC1CCCCC1)C(=O)O`: 4.60.
On the same count and under the same terms, the same measure for `CC1(C)CC1C(=O)N/C(=C\CCCCS(=O)(=O)O)C(=O)O` (configuration not stated): 7.06; for `CC1(C)C[C@@H]1C(=O)N/C(=C\CCCCSC[C@H](N)C(=O)O)C(=O)O` (stereo in doubt; 174) [CILASTATIN]: 6.68.
On the same count and under the same terms, the same measure for `CC1(C)C[C@@H]1C(=O)N/C(=C\CCCCCNC(C)(C)P(=O)(O)O)C(=O)O`: 6.74; for `CC1(C)CC1C(=O)N/C(=C\CCCCCCBr)C(=O)O` (configuration not stated): 6.80.
As to `C/C=C(\NC(=O)c1ccccc1Cl)C(=O)O`, the negative logarithm of the Ki (pKi) is 4.60. This pKi is 2.20 log units lower than that of the molecule before.
With `C/C=C(\NC(=O)[C@@H]1C[C@H]1C(C)(C)C)C(=O)O`, the pKi was 5.19.
Molecule `CC1(C)CC1C(=O)N/C(=C\CCCCC[n+]1ccccc1)C(=O)[O-]` (configuration not stated) showed a negative logarithm of the Ki (pKi) of 5.96.
The same measure, in the same setting: the same measure for `C/C=C(\NC(=O)CCCc1cccs1)C(=O)O`: 5.00; for `CC1(C)CC1C(=O)N/C(=C\CCCCCBr)C(=O)O` (configuration not stated): 6.57; for `C/C=C(\NC(=O)CC(C)CCCC(C)(C)O)C(=O)O` (configuration not stated): 4.17.
Regarding `CN(C)CCCCCCC/C=C(\NC(=O)C1CC1(C)C)C(=O)O` (configuration not stated), the pKi is 6.28.
`COC(=O)CSCCC/C=C(\NC(=O)C1CC1(C)C)C(=O)O` (configuration not stated): the pKi was 6.55.
Same read-out and setting: the same measure for `C/C=C(\NC(=O)CSCC)C(=O)O`: 4.51; for `CN(C)CCCCC/C=C(\NC(=O)C1CC1(C)C)C(=O)O` (configuration not stated): 5.89; for `CC1(C)CC1C(=O)N/C(=C\CCCCCS)C(=O)O` (configuration not stated): 6.77.
On to `CC1(C)CC1C(=O)N/C(=C\CCCCCCCBr)C(=O)O` (configuration not stated), for which the pKi is 6.96.
On the same count and under the same terms, the same measure for `C/C=C(\NC(=O)C=C(C)C)C(=O)O`: 4.55; for `CC1(C)CC1C(=O)N/C(=C\CCCCCNC1=NCCN1)C(=O)O` (configuration not stated): 6.08.
`CC1(C)CC1C(=O)N/C(=C\CCCCCC#N)C(=O)O` (configuration not stated) had a pKi of 7.09.
Same read-out and setting: the same measure for `CC1(C)CC1C(=O)N/C(=C\CCCSc1ncccc1O)C(=O)O` (configuration not stated): 6.89; for `C=CCC/C=C(\NC(=O)C1CC1(C)C)C(=O)O` (configuration not stated): 6.64.
Still for that read-out and setting: next, `C/C=C(\NC(=O)CC1CCCC1)C(=O)O`: 5.01; `CC1(C)CC1C(=O)N/C(=C\CCCCSCC(=O)O)C(=O)O` (configuration not stated): 6.89.
Same read-out and setting: next, `C/C=C(\NC(=O)[C@@H]1C[C@H]1C)C(=O)O`: 5.77.
`C/C=C(\NC(=O)CCCC(=O)OCC)C(=O)O` showed a pKi of 4.41.
`C/C=C(\NC(=O)C1CCC1C)C(=O)O` (configuration not stated): the negative logarithm of the Ki (pKi) was 5.33.
The same measure, in the same setting: the same measure for `CC1(C)CC1C(=O)N/C(=C\CCCCCSCC(N)C(=O)O)C(=O)O` (configuration not stated): 6.64; for `C[N+](C)(C)CCCCC/C=C(\NC(=O)C1CC1(Cl)Cl)C(=O)O` (configuration not stated): 6.74; for `C/C=C(\NC(=O)[C@H]1[C@H](C)[C@@H]1C)C(=O)O`: 5.34.
Still for that read-out and setting: next, `C/C=C(\NC(=O)CCCCCCCC)C(=O)O`: 4.49; `CCN(CC)CCCCC/C=C(\NC(=O)C1CC1(C)C)C(=O)O` (configuration not stated): 6.07.
Still for that read-out and setting: the same measure for `CC1(C)CC1C(=O)N/C(=C\CCCCSc1ncccc1C(=O)O)C(=O)O` (configuration not stated): 7.40; for `CC(C)CC(=O)N/C(=C\CCC(=O)O)C(=O)O`: 5.57.
`COCCCC/C=C(\NC(=O)C1CC1(C)C)C(=O)O` (configuration not stated) had a negative-log Ki (pKi) of 6.80.
The same measure, in the same setting: next, `C/C=C(\NC(=O)C1CC1(F)F)C(=O)O` (configuration not stated): 5.68.
The molecule `CC1(C)CC1C(=O)N/C(=C\C1CCCCC1)C(=O)O` (configuration not stated) showed a pKi of 6.40.
Molecule `CC1(C)CC1C(=O)N/C(=C\CCCCBr)C(=O)O` (configuration not stated) had a pKi of 6.82.
On the same count and under the same terms, the same measure for `CC1(C)CC1C(=O)N/C(=C\CCCBr)C(=O)O` (configuration not stated): 6.42; for `C/C=C(\NC(=O)C1CC1)C(=O)O`: 5.52; for `C/C=C(\NC(=O)C1C(C)C1(C)C)C(=O)O` (configuration not stated): 5.14.
Same read-out and setting: next, `CC(=O)NC(CSCCCC/C=C(\NC(=O)[C@H]1CC1(C)C)C(=O)O)C(=O)O` (some centres not stated): 7.22; `CC1(C)CC1C(=O)N/C(=C\CCCCSc1ccccc1)C(=O)O` (configuration not stated): 7.00.
For the molecule `CN(CCCCCC/C=C(\NC(=O)C1CC1(C)C)C(=O)O)CC(=O)O` (configuration not stated), the negative-log Ki (pKi) is 6.40.
Same read-out and setting: the same measure for `CC(NCCCCC/C=C(\NC(=O)[C@H]1CC1(C)C)C(=O)O)P(=O)(O)O` (some centres not stated): 6.80.
For the molecule `CC1(C)CC1C(=O)N/C(=C\CCCSCP(=O)(O)O)C(=O)O` (configuration not stated), the pKi is 6.66. This pKi and that of the molecule before are within 0.2 log units of each other.
For the molecule `C=C(NC(=O)C1CC1(C)C)C(=O)O` (configuration not stated), the pKi was 4.28. This pKi is 2.38 log units lower than that of the molecule before.
Consider `CC1(C)CC1C(=O)N/C(=C\CCCCCSCC(N)=O)C(=O)O` (configuration not stated), for which the pKi is 6.60.
Same read-out and setting: the same measure for `C/C=C(\NC(=O)CCCCCNC(=O)CC)C(=O)O`: 4.39.
Still for that read-out and setting: next, `CC1(C)CC1C(=O)N/C(=C\CCCCCNCP(=O)(O)O)C(=O)O` (configuration not stated): 6.40.
Still for that read-out and setting: the same measure for `CN(C)CCCC/C=C(\NC(=O)C1CC1(C)C)C(=O)O` (configuration not stated): 5.46.
Molecule `C/C=C(\NC(=O)CCCCC(=O)OCC)C(=O)O` showed a negative-log Ki (pKi) of 4.74.
Same read-out and setting: the same measure for `CC1(C)CC1C(=O)N/C(=C\CCCCCCCN)C(=O)O` (configuration not stated): 6.09.
`CC(=O)NCCCCC/C=C(\NC(=O)C1CC1(C)C)C(=O)O` (configuration not stated): the pKi was 6.64.
The same measure, in the same setting: the same measure for `CC1(C)CC1C(=O)N/C(=C\C1CC1)C(=O)O` (configuration not stated): 6.36; for `CC1(C)CC1C(=O)N/C(=C\CCCCCNC(N)=O)C(=O)O` (configuration not stated): 6.52.
As for `C/C=C(\NC(=O)C1CCCCC1)C(=O)O`, the pKi is 4.82.
Still for that read-out and setting: the same measure for `CC1(C)CC1C(=O)N/C(=C\CCCCCN)C(=O)O` (configuration not stated): 6.00; for `CC1(C)C[C@@H]1C(=O)N/C(=C\CCCCSC[C@H](N)C(=O)O)C(=O)O` (stereo in doubt; 175) [CILASTATIN]: 6.72.
`CC1(C)CC1C(=O)N/C(=C\CCCCSCC(=O)C(=O)O)C(=O)O` (configuration not stated) showed a pKi of 6.80.
The same measure, in the same setting: next, `CCCCC/C=C(/NC(=O)C1CC1(C)C)C(=O)O` (configuration not stated): 4.95; `CCC/C=C(\NC(=O)C1CC1(Br)Br)C(=O)O` (configuration not stated): 7.82.
In turn, `C/C=C(\NC(=O)[C@@H]1C[C@@H]1C)C(=O)O` had a pKi of 4.92.
On the same count and under the same terms, next, `C/C=C(\NC(=O)C1(C)CC1(Cl)Cl)C(=O)O` (configuration not stated): 3.79; `C/C=C(\NC(=O)[C@@H]1C[C@H]1c1ccccc1)C(=O)O`: 5.30.
Still for that read-out and setting: next, `C/C=C(\NC(=O)C1CC1(Br)Br)C(=O)O` (configuration not stated): 7.52.
The same measure, in the same setting: the same measure for `C=CCCCCCCCCC(=O)N/C(=C\C)C(=O)O`: 4.47.
`C/C=C(\NC(=O)CCC(C)C)C(=O)O` gave a pKi of 4.85.
As to `C/C=C(\NC(=O)CC(C)CCCC(C)C)C(=O)O` (configuration not stated), the pKi was 5.40. Compared with the last molecule, the pKi is 0.55 log units higher.
Still for that read-out and setting: the same measure for `CC1(C)CC1C(=O)N/C(=C\CCCCSc1ccccc1C(=O)O)C(=O)O` (configuration not stated): 7.22; for `C/C=C(\NC(=O)C(C)C(C)C)C(=O)O` (configuration not stated): 5.48; for `C/C=C(\NC(=O)CCCCCCCCC(=O)O)C(=O)O`: 4.55.
Still for that read-out and setting: next, `COC(=O)CSCCCCC/C=C(\NC(=O)C1CC1(C)C)C(=O)O` (configuration not stated): 6.70; `C/C=C(\NC(=O)CCCCC(=O)N/C(=C\C)C(=O)O)C(=O)O`: 5.00; `CCCCC/C=C(\NC(=O)C1CC1(Cl)Cl)C(=O)O` (configuration not stated): 7.22.
